Test results as given in ChEMBL document CHEMBL1641427, “Arylsulfanyl pyrazolones block mutant SOD1-G93A aggregation. Potential application for the treatment of amyotrophic lateral sclerosis” (Bioorg Med Chem, 2011).
≈ marks a conversion by molar mass, not a printed value.

Experiments:
[1] = Inhibition of SOD1 G93A mutant aggregation in rat PC12 cells by cytotoxicity protection assay; format: cell-based; conditions: PC-12
[2] = Aqueous solubility of the compound; format: physicochemical; conditions: buffer
Summary of the method: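 DMSO stock 3-fold serially diluted at 100× final, then diluted into PBS to 1% DMSO final. Incubated 1 h at room temperature, inspected visually for precipitate and read at 450 nm. Solubility limit is the highest concentration neither cloudy nor above background absorbance (visual only for coloured compounds).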

[3] = test system: Caco-2; assay: (§1) Permeability from apical to basolateral side of human Caco2 cells after 2 hrs; format: ADME, cell-based; conditions: caco-2, 2 h
Summary of the method: (§2)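 Caco-2 cells were seeded on collagen-coated inserts and differentiated for 3 weeks, fed every 2 days. The donor side received 50 μM compound in HBSS with 10 mM HEPES and 1.98 g/L glucose, apical at pH 6.5 and basolateral at pH 7.4, for 2 h. Apical 100 μM Lucifer yellow checked monolayer integrity (<1%/2 h). Papp = dQ/dt/(C0·A), and the ratio is Papp(B→A)/Papp(A→B).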

[4] = test system: Caco-2; assay: (§3) Permeability from basolateral to apical side of human Caco2 cells after 2 hrs; format: ADME, cell-based; conditions: caco-2, 2 h; summary of the method: as §2
[5] = (§4) Ratio of permeability from basolateral to apical side to apical to basolateral side in human Caco2 cells; format: ADME, cell-based; conditions: Caco-2; summary of the method: as §2
[6] = test system: Plasma; assay: Half life of the compound in mouse plasma at 5 uM; format: ADME, cell-free
Summary of the method: (§5)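 Samples taken at 15 s and at 10, 20, 40 and 60 min, precipitated with acetonitrile containing haloperidol internal standard, then LC-MS/MS. Plasma/PBS response ratio fitted to a first-order exponential (1/Y weighting); T1/2 = ln2/k. PBS half-life from its own exponential fit.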

[7] = Stability of the compound in PBS assessed as compound remaining after 60 mins; format: physicochemical; conditions: read-out: Stability; summary of the method: as §5
[8] = Half life in human microsome by LC-MS/MS analysis; format: ADME; conditions: microsomes
[9] = Half life in mouse microsome by LC-MS/MS analysis; format: ADME, microsomes; conditions: for t1/2: microsomes
[10] = Intrinsic clearance in mouse microsome by LC-MS/MS analysis in presence of NADPH; format: ADME; conditions: mouse microsomes
[11] = Drug level in Tg6799 mouse brain measured per gram of tissue at 1 mg/kg, ip after 10 mins by LC-MS/MS analysis; format: ADME, organism-based; parameters: dose 1 mg/kg, route intraperitoneal; conditions: read-out: Drug uptake
Summary of the method: (§6)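 Female Tg6799 mice (B6/SJL background), n=3, given 1 mg/kg i.p. in 60% PBS/40% DMSO (100 μL per 10 g) and killed at 10 min. Plasma collected by centrifugation. Brain PBS-perfused via left ventricle, excised, weighed and homogenized in acetonitrile with internal standard. Analyte measured by LC-MS/MS as ratio to internal standard; plasma in μg/mL, brain in μg/g. Brain/plasma ratio computed after μM conversion assuming brain density 1 g/mL. Mean ± SD.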

[12] = Drug level in Tg6799 mouse plasma at 1 mg/kg, ip after 10 mins by LC-MS/MS analysis; format: ADME, organism-based; parameters: dose 1 mg/kg, route intraperitoneal; conditions: read-out: Drug uptake; summary of the method: as §6
[13] = Ratio of drug level in brain to plasma in Tg6799 mouse at 1 mg/kg, ip after 10 mins by LC-MS/MS analysis; format: ADME, organism-based; parameters: dose 1 mg/kg, route intraperitoneal; summary of the method: as §6
[14] = Ratio of AUC of compound to 4-ethylidene-1H-pyrazol-5(4H)-ones in pig brain at 0.50 ug/ml brain extract concentration; format: ADME, tissue-based, Sus scrofa; conditions: in vivo
Summary of the method: (§7)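 Brain standards: analyte added to pig brain pieces (300–500 mg) with acetonitrile and internal standard at final 0.05, 0.10, 0.5 and 1.0 μg/mL (1 mL total). Homogenized, then 20 μL aliquot run by LC-MS/MS. Analyte/internal standard response taken. Triplicate.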

[15] = Ratio of AUC of compound to 4-ethylidene-1H-pyrazol-5(4H)-ones in pig brain at 1 ug/ml brain extract concentration; format: ADME, tissue-based, Sus scrofa; conditions: in vivo; summary of the method: as §7
[16] = test system: Mus musculus; assay: Plasma area ratio in Tg6799 mouse at 1 mg/kg, ip after 10 mins by LC-MS/MS analysis; format: ADME, organism-based; parameters: dose 1 mg/kg, route intraperitoneal; conditions: in vivo; summary of the method: as §6
[17] = test system: Mus musculus; assay: Brain area ratio in Tg6799 mouse at 1 mg/kg, ip after 10 mins by LC-MS/MS analysis; format: ADME, organism-based; parameters: dose 1 mg/kg, route intraperitoneal; conditions: in vivo; summary of the method: as §6
[18] = test system: Brain; assay: Effect of compound on Tg6799 mouse brain weight at 1 mg/kg, ip after 10 mins; format: ADME, organism-based; parameters: dose 1 mg/kg, route intraperitoneal; conditions: in vivo
[19] = Ratio of AUC of compound to 4-ethylidene-1H-pyrazol-5(4H)-ones in pig brain at 0.10 ug/ml brain extract concentration; format: ADME, tissue-based, Sus scrofa; conditions: in vivo; summary of the method: as §7
[20] = Ratio of AUC of compound to 4-ethylidene-1H-pyrazol-5(4H)-ones in pig brain at 0.05 ug/ml brain extract concentration; format: ADME, tissue-based, Sus scrofa; conditions: in vivo; summary of the method: as §7
[21] = Intrinsic clearance in mouse microsome by LC-MS/MS analysis; format: ADME; conditions: mouse microsomes
[22] = test system: Plasma (Homo sapiens); assay: Ratio of AUC of compound to 4-ethylidene-1H-pyrazol-5(4H)-ones in human serum at 0.50 ug/ml plasma concentration
[23] = test system: Plasma (Homo sapiens); assay: Ratio of AUC of compound to 4-ethylidene-1H-pyrazol-5(4H)-ones in human serum at 0.05 ug/ml plasma concentration
[24] = test system: Plasma (Homo sapiens); assay: Ratio of AUC of compound to 4-ethylidene-1H-pyrazol-5(4H)-ones in human serum at 0.10 ug/ml plasma concentration
[25] = test system: Plasma (Homo sapiens); assay: Ratio of AUC of compound to 4-ethylidene-1H-pyrazol-5(4H)-ones in human serum at 0.01 ug/ml plasma concentration
[26] = as §1; format: ADME, cell-based, Caco-2; conditions: Caco-2; summary of the method: as §2
[27] = as §3; format: ADME, cell-based, Caco-2; conditions: Caco-2; summary of the method: as §2
[28] = test system: Caco-2; assay: as §4; format: ADME, cell-based; summary of the method: as §2

Row | Compound | EC50 [1] [µM] | also measured
1 | O=C1NN=C(CSc2ccccc2)/C1=C/c1ccccc1 | > 32 | –
2 | O=c1cc(CSc2ccccc2)[nH][nH]1 | 10.1 | –
3 | O=c1cc(CSc2ccc(Cl)cc2)[nH][nH]1 | 1.93 | –
4 | Cn1[nH]c(CSc2ccc(Cl)cc2)cc1=O | 5.4 | –
5 | O=c1cc(CSc2ccc(Cl)cc2)[nH]n1-c1ccccc1 | 3.46 | –
6 | CC(C)(C)c1ccc(SCc2cc(=O)[nH][nH]2)cc1 | 2.31 | –
7 | O=c1cc(CSc2ccc([N+](=O)[O-])cc2)[nH][nH]1 | 2.4 | –
8 | COc1ccc(SCc2cc(=O)[nH][nH]2)cc1 | 1.81 | –
9 | O=c1cc(CSc2ccc(-c3ccccc3)cc2)[nH][nH]1 | 4.06 | –
10 | O=c1cc(CSc2ccc(F)cc2)[nH][nH]1 | 3.44 | –
11 | O=c1cc(CSc2ccc(Br)cc2)[nH][nH]1 | 1.8 | –
12 | Cc1cc(SCc2cc(=O)[nH][nH]2)c(Cl)cc1Cl | 0.55 | solubility [2]: 56 µM (≈ 16.2 µg/mL); Papp [3]: 4.7 ×10⁻⁶ cm/s; Papp [4]: 0.46 ×10⁻⁶ cm/s; efflux ratio [5]: 0.1; t1/2 [6]: 16 min; remaining at 1 h [7]: 100%; t1/2 [8]: 39 min; t1/2 [9]: 13 min
13 | Cc1cc(SCc2cc(=O)[nH][nH]2)c(C)cc1Cl | 0.4 | CLint scaled [10]: 242 mL/min/kg; concentration at 10 min [11]: 360 ng/g; concentration at 10 min [12]: 1960 ng/mL; Ratio [13]: 0.19; Ratio AUC [14]: 1.11; Ratio AUC [15]: 2.48; Ratio [16]: 0; Ratio [17]: 0; Activity [18]: 0.399 g; Ratio AUC [19]: 0.268; Ratio AUC [20]: 0.148; CLint scaled [21]: 63 mL/min/kg; t1/2 [9]: 15 min; Ratio AUC [22]: 1.58; Ratio AUC [23]: 0.304; Ratio AUC [24]: 0.637; Ratio AUC [25]: 0.068
14 | O=c1cc(CSc2ccccc2Cl)[nH][nH]1 | 3.05 | –
15 | O=c1cc(CSc2cccc(Cl)c2)[nH][nH]1 | 1.11 | –
16 | O=c1cc(CSc2ccc(Cl)cc2Cl)[nH][nH]1 | 1.15 | –
17 | O=c1cc(CSc2ccc(Cl)c(Cl)c2)[nH][nH]1 | 1.89 | –

Row | Compound | EC50 [1] [µM] | also measured
18 | O=c1cc(CSc2c(Cl)cccc2Cl)[nH][nH]1 | 0.95 | –
19 | O=c1cc(CSc2cc(Cl)cc(Cl)c2)[nH][nH]1 | 0.17 | –
20 | Cc1cc(SCC2=NNC(=O)/C2=C\N(C)C)c(Cl)cc1Cl | 0.9 | CLint scaled [10]: 924 mL/min/kg; CLint scaled [21]: 135 mL/min/kg; half-life ([9]; mouse microsomes): 4 min
21 | Cc1cc(SCC2=NNC(=O)/C2=C\N(C)C)c(C)cc1Cl | 5.3 | –
22 | Cc1ccc(SCc2cc(=O)n(-c3nc(C)cc(C)n3)[nH]2)cc1 | 3.5 | –
23 | Cc1ccc(SCc2cc(=O)[nH][nH]2)cc1 | 2 | –
24 | Cc1ccc(SCC2=NN(c3ccccc3)C(=O)/C2=C\c2ccc(-c3cccc(C(F)(F)F)c3)o2)cc1 | 4.1 | –
25 | O=c1cc(CSc2nnnn2-c2ccccc2)[nH]n1-c1ccccc1 | 6.6 | –
26 | Cc1cc(C)nc(-n2[nH]c(CSc3nnc(C)s3)cc2=O)n1 | 6.7 | –
27 | Cc1ccc(SCC2=NN(c3ccccc3)C(=O)/C2=C\C2=NCN=C2c2ccccc2)cc1 | 10 | –
28 | Cc1nnc(SCc2cc(=O)n(-c3nc4ccccc4s3)[nH]2)s1 | 44 | –
29 | O=C1/C(=C\c2ccc(-c3cccc(C(F)(F)F)c3)o2)C(CSc2ccccc2)=NN1c1ccccc1 | 35 | –
30 | Cc1nnc(SCc2cc(=O)[nH][nH]2)s1 | 16 | –
31 | O=c1cc(CSc2ccccn2)[nH][nH]1 | 46 | –
32 | O=C1ON=C(CSc2ccccc2)/C1=C/c1ccccc1 | 165 | –
33 | CNC(=C[N+](=O)[O-])NCCSCc1ccc(CN(C)C)o1 [RANITIDINE] | – | Papp A→B at 2 h [26]: 0.6 ×10⁻⁶ cm/s; Papp B→A at 2 h [27]: 0.6 ×10⁻⁶ cm/s; Ratio [28]: 1
34 | CC(=O)CC(c1ccccc1)c1c(O)c2ccccc2oc1=O (centres undefined) [WARFARIN] | – | CLint scaled [21]: 6 mL/min/kg
